The entries come from a sample that favours hits as a whole.
Ecoli tolC: growth inhibitors of E. coli BW25113 tolC mutant. OD615. growth inhibition, % at 10 µM (by protocol). actives 2.2% (n = 65,000). AID 573;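 active means growth inhibition at or above a cutoff equal to the mean over every tested compound plus 3 SD, cut at about 60% in these data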;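 further: growth measured after 20 h incubation at 37 °C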
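Doses: one dose of 10 µM final / Material: E. coli BW25113 ΔtolC::kan, tolC deletion mutant strain / Buffer or medium: LB with kanamycin 50 µg/mL / Evaluation: percent growth inhibition / Detection: optical density read at 615 nm / Incubation: 37 °C, 20 h exposure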
E coli WT exp: E. coli BW25113 growth inhibition, expanded screen | OD600 absorbance | growth inhibition, % at 100 µM | AID 710 | actives 0.15% (n = 98,000);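 active means growth inhibition above about 50% at one test dose, limit read from the data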;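 further: growth measured after 20 h incubation at 37 °C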
Cdc25B inh: human M-phase inducer phosphatase 2 inhibition; P30305; recombinant Cdc25B, OMFP fluorescence Ex485/Em525; inhibition, %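 (compounds tested at 10 µM final in the well)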; actives 0.1% (n = 65,000); in the data active means inhibition above about 50%
HePTP inhibitor: human HePTP phosphatase inhibition. P35236. recombinant HePTP phosphatase activity, OD absorbance. inhibition, % at 20 µM. actives 0.64% (n = 110,000); in the data active means inhibition above about 50%
Target sequence (P35236 whole entry, looked up): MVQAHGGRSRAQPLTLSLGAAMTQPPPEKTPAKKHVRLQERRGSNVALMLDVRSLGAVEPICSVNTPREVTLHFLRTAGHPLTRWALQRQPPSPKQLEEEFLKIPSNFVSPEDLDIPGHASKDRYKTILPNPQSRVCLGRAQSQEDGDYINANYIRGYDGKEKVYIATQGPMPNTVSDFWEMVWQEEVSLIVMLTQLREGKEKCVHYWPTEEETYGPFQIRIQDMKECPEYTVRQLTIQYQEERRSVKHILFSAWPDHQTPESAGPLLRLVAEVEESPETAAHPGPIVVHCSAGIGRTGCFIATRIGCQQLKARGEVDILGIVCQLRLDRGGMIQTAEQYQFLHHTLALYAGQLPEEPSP
MKP-1 inh: inhibitors of human MKP-1 phosphatase. P28562. recombinant MKP-1, OMFP hydrolysis fluorescence. inhibition, %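 (compounds tested at a single concentration somewhere between 10 and 100 µM)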. actives 0.15% (n = 65,000);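 active means inhibition above about 50%, limit read from the data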
MMP13 inh: inhibitors of human MMP13; MMP-13 fTHP FRET cleavage, Mca fluorescence; inhibition, % at 4 µM; actives 0.07% (n = 65,000);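 active means inhibition above the mean of compound-free control plate wells plus 3 SD, cut at about 14% in these data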
Numbers stand for hits; – = inactive; · = no result shown.

SMILES	Ecoli tolC	E coli WT exp	Cdc25B inh	HePTP inhibitor	MKP-1 inh	MMP13 inh
O=C(Nc1ccc(Cl)cc1)Nc1nnc(-c2cccs2)s1	·	·	·	–	·	·
COC(=O)c1ccc(/C=C2\SC(=S)N(c3ccc(F)cc3)C2=O)cc1	·	·	·	–	·	·
O=c1c2ccccc2c(C=NCCO)c(O)n1-c1ccccc1	–	–	–	–	–	15.1
CN(CCO)c1nc(N)c2c(N)nc3c(c2c1C#N)CC(=O)N3C1CCCC1	·	–	·	·	·	·
CCOc1ccc2nc(NC(=O)C3CCCN(S(=O)(=O)c4cccs4)C3)sc2c1 (centres undefined)	63.0	–	–	–	–	–
C=CCNC(=O)COc1ccc(Br)c(C)c1	·	·	·	–	·	·
CCOC(=O)c1c(C)[nH]c(C)c1C(=O)Cn1nnc(-c2ccccc2C)n1	63.4	–	–	–	–	–
CCOC(=O)c1cnc(SC2CCc3ccccc3C2=O)nc1N (centres undefined)	–	–	–	–	–	–
CCCCCCOC(=O)C(C#N)c1nc2ccccc2nc1N1CCN(C)CC1 (centres undefined)	100.0	–	–	–	–	–
Cc1ccc2ccc(S(=O)(=O)n3nc(C)cc3C)cc2c1	77.9	–	–	–	–	–
O=C(O)CCCN1C(=O)C(=O)/C(=C(/O)c2ccccc2)C1c1ccc(F)cc1 (centres undefined)	·	·	·	–	·	·
O=C1NC(=O)N(c2ccccc2)C(=O)/C1=C\c1cccc([N+](=O)[O-])c1	·	·	·	–	·	·
O/N=C/c1cn(-c2ccccc2)nc1-c1ccc(F)cc1	·	·	·	–	·	·
CC(C)(C)OC(=O)N1CCC[C@H]1c1nnc(SCc2ccc(Cl)cc2Cl)o1	89	–	–	–	–	–
Brc1ccc2nc(N3CCNCC3)nc(-c3ccccc3)c2c1	·	·	·	–	·	·
COc1ccc(NC(=O)C23CCC4CC(CC(C4)C2)C3)cc1	·	·	·	–	·	·
O=C(Nc1ccc(Br)cc1C(=O)O)c1cccc(N2C(=O)c3ccccc3C2=O)c1	·	·	·	102.3	·	·
OCCN1CCN(c2nc(-c3ccccc3)c3cc(Cl)ccc3n2)CC1	100.0	–	–	–	–	–
Clc1ccc2nc(N3CCNCC3)nc(-c3ccccc3)c2c1	–	55.0	–	–	–	–
CCOC(=O)N1CCC(c2cc(=O)n3[nH]c(C)c(-c4ccc(F)cc4)c3n2)CC1	98.7	–	–	–	–	–
COC(=O)CN(c1ccc(Br)cc1)S(C)(=O)=O	·	·	·	–	·	·
COC(=O)C1=C(C)NC(=O)CC1c1cccc(Cl)c1 (centres undefined)	·	·	·	–	·	·
Cc1ccc(S(=O)(=O)N/N=C/c2[nH]c3ccccc3c2Cl)cc1	·	·	·	–	·	·
O=C(CCn1c(=O)oc2ccccc21)N1CCN(C(c2ccccc2)c2ccccc2)CC1	63.7	–	–	–	–	–
Cc1cccc(-c2noc(CCC(=O)Nc3ccccc3)n2)c1	–	–	–	–	–	–
SMILES	Ecoli tolC	E coli WT exp	Cdc25B inh	HePTP inhibitor	MKP-1 inh	MMP13 inh
Cc1ccccc1C(=O)NN1C(=O)/C(=C\c2cccs2)SC1=S	·	·	·	–	·	·
CCOC(=O)CN1CC23C=CC(O2)C(C(=O)Nc2cc(OC)ccc2OC)C3C1=O (centres undefined)	–	–	–	–	–	14.2
CCn1cc(C(=O)O)c(=O)c2cc(F)c(N3CCNCC3)cc21	–	·	–	–	–	–
c1csc(-c2noc(COc3ccc4c(c3)CCCC4)n2)c1	61.4	–	–	–	–	–
O=C(NCCN1CCOCC1)c1cc(-c2ccc(Cl)cc2)nc2ccccc12	·	·	·	–	·	·
CN(C1CCCCC1)S(=O)(=O)c1ccc(NC(=O)c2ccc(Br)o2)cc1	70	–	–	–	–	–
O=C(CC1CCCCC1)c1c(O)c2ccccc2oc1=O	100.0	–	–	–	–	–
CCCSc1nc2c(cnn2-c2ccccc2)c(=O)[nH]1	–	–	–	–	–	–
O=C(c1ccc(Br)o1)N1CCN(c2ccc(F)cc2)CC1	–	–	–	–	–	–
O=C(Cc1ccc(Br)cc1)Nc1ccc(F)c(F)c1	·	·	·	–	·	·
Cc1cccc(N2CCN(C(=O)c3cc4n(n3)C(C(F)(F)F)CC(c3ccco3)N4)CC2)c1C (centres undefined)	73.5	–	–	–	–	–
C=CCn1cc(C(=O)NCc2ccco2)c(=O)c2cc(S(=O)(=O)N3CCCCCC3)ccc21	67.8	–	–	–	–	–
Cc1ccc(NC(=O)CCOc2ccccc2)c(Br)c1	·	·	·	–	·	·

Screens (PubChem BioAssay)
